Source: PMC10582055 (Saudi Pharmaceutical Journal : SPJ, 2023)
One block for each compound: values may come before it.

Legend:
Assay type in all cases: in vivo, Wistar rats
[1] = system: Pgp/MDR1; assay: Hepatic and intestinal Pgp/MDR1 protein expression
In short: (§1)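 Wistar rats (n = 6/group), fasted overnight and dosed by intragastric gavage: saline for 7 days; saline for 6 days, then the drug at 25 mg/kg p.o. on day 7; the drug on day 7 given 2 h after test compound at 40 mg/kg; or test compound at 40 mg/kg for 7 days. Liver and intestine protein (BCA) was run on 10% SDS-PAGE and blotted to PVDF. Primary antibodies with β-actin overnight at 4 °C, secondary 2 h, chemiluminescence, densitometry. Mean ± SD, one-way ANOVA.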

[2] = system: CYP3A2; assay: Hepatic and intestinal CYP3A2 protein expression
In short: as §1

[3] = system: BCRP/ABCG2; assay: Hepatic and intestinal BCRP/ABCG2 protein expression
In short: as §1

[4] = Pharmacokinetics of oral DAS in rats with or without SA pretreatment; details: for k el: Kel; for MRT inf: MRT 0-inf_obs
[5] = intestine, SA 40 mg/kg alone vs normal rats
[6] = intestine, SA-pretreated rats + DAS vs DAS alone
[7] = liver, SA 40 mg/kg alone vs normal rats
[8] = liver, SA-pretreated rats + DAS vs DAS alone
[9] = Wistar, rat, plasma, po, 25 mg/kg, rats, DAS 25 mg/kg p.o. after SA 40 mg/kg p.o. pretreatment for seven days, Mean ± SD
[10] = Wistar, rat, plasma, po, 25 mg/kg, rats, DAS 25 mg/kg p.o. single dose, alone, Mean ± SD
[11] = decrease, SA 40 mg/kg + DAS 25 mg/kg vs DAS alone, rats
[12] = increase, SA 40 mg/kg + DAS 25 mg/kg vs DAS alone, rats
[13] = rats, DAS 25 mg/kg p.o. after SA 40 mg/kg p.o. pretreatment for seven days, Mean ± SD
[14] = rats, DAS 25 mg/kg p.o. single dose, alone, Mean ± SD

inhibition of intestinal CYP3A2 protein expression [2, 5]: 89.47%
inhibition of hepatic CYP3A2 protein expression [2, 7]: 88.91%
inhibition of hepatic CYP3A2 protein expression ([2]; liver, SA 40 mg/kg pretreatment for seven days + DAS vs DAS administered rats): 57.11%
inhibition of intestinal BCPR/ABCG2 protein [3, 6]: 50.48%
inhibition of hepatic BCPR/ABCG2 protein [3, 8]: 51.44%
SMILES: COc1cc(/C=C/C(=O)O)cc(OC)c1O [SA, Sinapic acid]
inhibition of intestinal Pgp/MDR1 protein expression [1, 5]: 76.93%
inhibition of intestinal Pgp/MDR1 protein expression [1, 6]: 47.43%
inhibition of hepatic Pgp/MDR1 protein expression [1, 7]: 84.93%
inhibition of hepatic Pgp/MDR1 protein expression [1, 8]: 44.06%

increase of intestinal CYP3A2 protein expression ([2]; intestine, DAS administered rats (25 mg/kg p.o.) vs normal rats): 92.97%
increase of hepatic CYP3A2 protein expression ([2]; liver, DAS administered rats (25 mg/kg p.o.) vs normal rats): 92.03%
half-life ([4]; Wistar, rat, plasma, po, 25 mg/kg): 335 ± 12 min
AUC(0-t) [4, 9]: 2210 ± 96.3 ng·h/mL
AUC(0-t) [4, 10]: 1720 ± 70.6 ng·h/mL
Cmax [4, 9]: 419 ± 18.8 ng/mL
Cmax [4, 10]: 259 ± 9.71 ng/mL
k el [4, 9]: 3.33e-05 s⁻¹
k el [4, 10]: 4.44e-05 s⁻¹
MRT inf [4, 9]: 8.2 ± 0.25 h
MRT inf [4, 10]: 7.31 ± 0.17 h
% Change in Cl [4, 11]: 26.97%
% Change in Kel [4, 11]: 22.33%
% Change in Vd [4, 11]: 5.96%
% Change in AUC 0-t [4, 12]: 28.98%
% Change in AUMC 0-∞ [4, 12]: 53.63%
% Change in Cmax [4, 12]: 62.02%
% Change in MRT 0-inf_obs [4, 12]: 12.08%
% Change in T1/2 [4, 12]: 28.82%
% Change in Tmax [4, 12]: 100%
AUMC 0-∞ [4, 13]: 23569.00 ± 1418.58 ng/mL*h^2
Cl [4, 13]: 0.009 ± 0.00 (mg/kg)/(ng/mL)/h
Tmax [4, 13]: 2.00 ± 0.00 h
Vd [4, 13]: 0.070 ± 0.004 (mg/kg)/(ng/mL)
AUMC 0-∞ [4, 14]: 15341.83 ± 607.98 ng/mL*h^2
Cl [4, 14]: 0.012 ± 0.001 (mg/kg)/(ng/mL)/h
T1/2 [4, 14]: 4.34 ± 0.11 h
Vd [4, 14]: 0.075 ± 0.003 (mg/kg)/(ng/mL)
SMILES: Cc1nc(Nc2ncc(C(=O)Nc3c(C)cccc3Cl)s2)cc(N2CCN(CCO)CC2)n1 [DAS, Dasatinib]
induction of intestinal Pgp/MDR1 protein expression ([1]; intestine, DAS administration vs normal rats): 76.42%
induction of hepatic Pgp/MDR1 protein expression ([1]; liver, DAS administration vs normal rats): 72.30%
induction of intestinal BCPR/ABCG2 protein expression ([3]; intestine, DAS per-oral administration vs normal rats): 73.55%
induction of hepatic BCPR/ABCG2 protein expression ([3]; liver, DAS per-oral administration vs normal rats): 75.09%
